Test results taken from ChEMBL document CHEMBL3108700, “Designing anti-inflammatory drugs from parasitic worms: a synthetic small molecule analogue of the Acanthocheilonema viteae product ES-62 prevents development of collagen-induced arthritis” (J Med Chem, 2013).
Active and inactive are the calls of the source.

How the values were obtained:
TLR2/TLR6 (Mus musculus) [1] = target: T1, TLR2/TLR6 (Mus musculus) (UniProt Q9QUN7+Q9EPW9); assay: Inhibition of TLR2/6 in BALB/c mouse BMDM assessed as downregulation of BLP-stimulated IL-12p40 level at 5 ug/ml preincubated for 18 hrs followed by BLP challenge measured after 24 hrs by ELISA relative to control; format: protein-complex assay
Outline: (§1)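 BALB/c male bone marrow macrophages were differentiated 7 days with L929 supernatant (≥99% CD11b+/F4/80+). Cells were plated at 2 × 10^5/well in triplicate, rested overnight, and given compounds at 5 μg/mL for 18 h. They were then stimulated with 100 ng/mL S. minnesota LPS, 10 ng/mL Pam3CSK4 (BLP) or 0.01 μM CpG for 24 h. Supernatant IL-12p40 and IL-6 were measured by ELISA (sensitivity 16 pg/mL).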

[2] = target: T2, Toll-like receptor 4 (Mus musculus) (UniProt Q9QUK6); assay: Inhibition of TLR4 in BALB/c mouse BMDM assessed as downregulation of LPS-stimulated IL-6 level at 5 ug/ml preincubated for 18 hrs followed by LPS challenge measured after 24 hrs by ELISA relative to control; outline: as §1
T2 sequence (whole entry): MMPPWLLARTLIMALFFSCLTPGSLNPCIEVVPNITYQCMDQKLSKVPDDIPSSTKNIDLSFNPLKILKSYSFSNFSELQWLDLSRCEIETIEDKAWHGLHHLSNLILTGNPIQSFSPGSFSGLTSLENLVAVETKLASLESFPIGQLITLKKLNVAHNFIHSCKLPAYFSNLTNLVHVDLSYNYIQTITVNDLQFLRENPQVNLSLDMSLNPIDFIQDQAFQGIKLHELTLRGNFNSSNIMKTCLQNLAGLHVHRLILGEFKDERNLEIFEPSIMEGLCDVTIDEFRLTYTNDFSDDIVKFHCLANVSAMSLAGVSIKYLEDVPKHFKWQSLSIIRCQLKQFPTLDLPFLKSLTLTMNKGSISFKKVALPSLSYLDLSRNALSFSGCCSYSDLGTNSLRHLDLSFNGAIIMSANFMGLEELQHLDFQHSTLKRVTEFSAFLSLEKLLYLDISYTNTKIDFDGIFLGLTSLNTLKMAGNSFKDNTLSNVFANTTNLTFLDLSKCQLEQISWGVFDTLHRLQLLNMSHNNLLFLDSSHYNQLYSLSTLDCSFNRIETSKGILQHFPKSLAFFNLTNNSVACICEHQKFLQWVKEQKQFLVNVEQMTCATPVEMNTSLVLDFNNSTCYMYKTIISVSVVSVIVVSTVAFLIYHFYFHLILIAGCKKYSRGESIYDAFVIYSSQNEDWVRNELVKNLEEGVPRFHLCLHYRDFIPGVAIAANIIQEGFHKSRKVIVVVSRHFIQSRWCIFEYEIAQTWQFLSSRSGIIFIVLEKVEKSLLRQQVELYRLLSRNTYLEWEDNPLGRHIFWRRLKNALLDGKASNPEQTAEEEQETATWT

TLR2/TLR6 (Mus musculus) [3] = target: T1, TLR2/TLR6 (Mus musculus); assay: Inhibition of TLR2/6 in BALB/c mouse BMDM assessed as downregulation of BLP-stimulated IL-6 level at 5 ug/ml preincubated for 18 hrs followed by BLP challenge measured after 24 hrs by ELISA relative to control; format: protein-complex assay; outline: as §1
[4] = target: T3, Toll-like receptor 9 (Mus musculus) (UniProt Q9EQU3); assay: Inhibition of TLR9 in BALB/c mouse BMDM assessed as downregulation of CpG-stimulated IL-6 level at 5 ug/ml preincubated for 18 hrs followed by CpG challenge measured after 24 hrs by ELISA relative to control; outline: as §1
T3 sequence (whole entry): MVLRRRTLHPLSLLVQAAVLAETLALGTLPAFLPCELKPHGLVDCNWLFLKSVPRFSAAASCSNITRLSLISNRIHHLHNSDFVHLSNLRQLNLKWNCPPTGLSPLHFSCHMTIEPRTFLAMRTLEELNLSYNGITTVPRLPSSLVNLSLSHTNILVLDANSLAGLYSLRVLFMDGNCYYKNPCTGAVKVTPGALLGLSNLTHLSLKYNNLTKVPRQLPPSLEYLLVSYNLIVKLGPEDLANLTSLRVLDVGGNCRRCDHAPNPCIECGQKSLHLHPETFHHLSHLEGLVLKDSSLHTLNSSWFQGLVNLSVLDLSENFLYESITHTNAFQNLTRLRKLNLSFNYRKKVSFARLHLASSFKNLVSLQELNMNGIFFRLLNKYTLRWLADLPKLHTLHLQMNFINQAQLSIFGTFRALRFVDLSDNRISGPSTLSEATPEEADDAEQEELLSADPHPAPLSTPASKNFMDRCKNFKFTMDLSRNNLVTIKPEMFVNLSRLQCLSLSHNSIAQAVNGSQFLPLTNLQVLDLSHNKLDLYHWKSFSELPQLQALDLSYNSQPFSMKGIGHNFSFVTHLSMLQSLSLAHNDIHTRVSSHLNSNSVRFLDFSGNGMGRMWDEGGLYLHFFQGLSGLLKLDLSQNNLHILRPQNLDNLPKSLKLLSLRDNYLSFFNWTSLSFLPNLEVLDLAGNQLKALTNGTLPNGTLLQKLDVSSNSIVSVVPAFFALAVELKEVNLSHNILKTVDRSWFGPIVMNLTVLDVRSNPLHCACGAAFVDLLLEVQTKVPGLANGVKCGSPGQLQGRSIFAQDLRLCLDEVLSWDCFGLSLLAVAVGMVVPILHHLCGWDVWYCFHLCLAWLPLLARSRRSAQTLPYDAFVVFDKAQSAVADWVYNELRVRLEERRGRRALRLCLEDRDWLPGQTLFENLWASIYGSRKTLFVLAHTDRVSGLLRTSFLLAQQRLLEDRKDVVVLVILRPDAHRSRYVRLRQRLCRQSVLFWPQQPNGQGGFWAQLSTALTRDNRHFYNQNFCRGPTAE

[5] = target: T3, Toll-like receptor 9 (Mus musculus); assay: Inhibition of TLR9 in BALB/c mouse BMDM assessed as downregulation of CpG-stimulated IL-12p40 level at 5 ug/ml preincubated for 18 hrs followed by CpG challenge measured after 24 hrs by ELISA relative to control; outline: as §1
[6] = target: T2, Toll-like receptor 4 (Mus musculus); assay: Inhibition of TLR4 in BALB/c mouse BMDM assessed as downregulation of LPS-stimulated IL-12p40 level at 5 ug/ml preincubated for 18 hrs followed by LPS challenge measured after 24 hrs by ELISA relative to control; outline: as §1
[7] = target: T3, Toll-like receptor 9 (Mus musculus); assay: Inhibition of TLR9-mediated NFkappaB p65 activation in CpG-stimulated BALB/c mouse BMDM at 5 ug/ml preincubated for 18 hrs followed by CpG challenge measured after 1 hr by TransAM ELISA
Outline: (§2)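 Bone marrow macrophages (4 × 10^6/well) had their medium changed after 24 h, were pretreated with compounds at 5 μg/mL for 18 h, then stimulated for 1 h with 100 ng/mL LPS, 10 ng/mL BLP or 1 μM CpG. Activated NFκB p65 in nuclear extracts was measured by TransAM ELISA in duplicate.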

TLR2/TLR6 (Mus musculus) [8] = target: T1, TLR2/TLR6 (Mus musculus); assay: Inhibition of TLR2/6-mediated NFkappaB p65 activation in BLP-stimulated BALB/c mouse BMDM at 5 ug/ml preincubated for 18 hrs followed by BLP challenge measured after 1 hr by TransAM ELISA; format: protein-complex assay; outline: as §2
[9] = target: T2, Toll-like receptor 4 (Mus musculus); assay: Inhibition of TLR4-mediated NFkappaB p65 activation in LPS-stimulated BALB/c mouse BMDM at 5 ug/ml preincubated for 18 hrs followed by LPS challenge measured after 1 hr by TransAM ELISA; outline: as §2

Row | Structure (SMILES) | inhibition (TLR2/TLR6 (Mus musculus) [1]) | inhibition [2] | inhibition (TLR2/TLR6 (Mus musculus) [3]) | inhibition [4] | inhibition [5] | inhibition [6] | inhibition [7] | inhibition (TLR2/TLR6 (Mus musculus) [8]) | inhibition [9]
1 | CN(C)CCS(=O)(=O)Cc1ccc(F)cc1 | Active | inactive | Active | inactive | inactive | inactive |  |  | 
2 | C[N+](C)(C)CCCS(=O)(=O)Cc1ccc(Br)cc1 | inactive | Active | Active | inactive | inactive | inactive |  |  | 
3 | O=S(=O)(CCN1CCOCC1)NCc1ccc(Br)cc1 | inactive | inactive | inactive | inactive | inactive | inactive |  |  | 
4 | O=[N+]([O-])c1ccc(CNS(=O)(=O)CCN2CCOCC2)cc1 | inactive | inactive | inactive | inactive | inactive | inactive |  |  | 
5 | CC[C@@H](C)NCCS(=O)(=O)Cc1ccc(Br)cc1 | inactive | inactive | inactive | inactive | inactive | inactive |  |  | 
6 | O=S(=O)(CCN1CCOCC1)Cc1cccc(F)c1 | inactive | inactive | inactive | inactive | inactive | inactive |  |  | 
7 | Cc1ccc(CNS(=O)(=O)CCN2CCOCC2)cc1 | inactive | inactive | inactive | inactive | inactive | inactive |  |  | 
8 | O=S(=O)(CCNCCCO)c1ccccc1 | Active | inactive | inactive | inactive | inactive | inactive |  |  | 
9 | O=S(=O)(Cc1ccc(F)cc1)NCCN1CCCC1 | inactive | inactive | inactive | inactive | inactive | inactive |  |  | 
10 | COc1ccc2c(CS(=O)(=O)NCCN3CCOCC3)cc(=O)oc2c1 | Active | inactive | inactive | inactive | inactive | Active |  |  | 
11 | CN(C)CCS(=O)(=O)NCc1ccc([N+](=O)[O-])cc1 | Active | Active | Active | Active | Active | inactive | inactive | inactive | inactive
12 | O=S(=O)(CCN1CCCC1)NCc1ccc(F)cc1 | inactive | Active | inactive | Active | Active | inactive |  |  | 
13 | Cc1ccc(CP(=O)(O)OCCCN(C)C)cc1 | inactive | inactive | inactive | inactive | inactive | inactive |  |  | 
